For assay [1], the system named is A549. The experiment in a line: Antitumor activity against A549 human lung carcinoma cell line. Format: functional, cell-based. A digest of the protocol:
(§1)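 Crystal violet staining of cultured tumour cells. The stain was solubilized in 0.1 M AcOH-EtOH (1:1 v/v) and optical density read at 590 nm. IC50 came from linear regression of the absorbance data. Compounds were in DMSO vehicle; mitomycin C was in DMSO/saline. Indoloquinone values are the mean of two experiments per cell line.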

Assay [2] has as its system B16-F10. The experiment in a line: Antitumor activity against B16-F10 murine melanoma cell line. Format: functional, cell-based. To be noted: Mus musculus. A digest of the protocol: as §1
Assay [3] relates to B16. The experiment in a line: Antitumor activity against B16-BN murine melanoma cell line. As to conditions: Mus musculus. Format: functional, cell-based. A digest of the protocol: as §1
For assay [4], the system named is P388. Description: Maximum effect against P388 murine leukemia in mice at a dose of 25.6 mg/kg. Type of assay: functional, Mus musculus.
The subject of assay [5] is HCT-116. Description: Antitumor activity against HCT116 human colon carcinoma cell line. Type of assay: functional, cell-based. A digest of the protocol:
as §1

Assay [6] is filed under the species Homo sapiens. Description: Antitumor activity against moser human colon carcinoma cell line. Format: functional. A digest of the protocol:
as §1

Assay [7] is described as follows: Antitumor activity against SW1271 human lung carcinoma cell line. Type of assay: functional, cell-based. A digest of the protocol: as §1
Assay [8] has as its system P388. The experiment in a line: Minimum effective dose of compound against P388 murine leukemia in mice. Type of assay: functional. As to conditions: Mus musculus, read-out: MED. A digest of the protocol: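 P388 ascites leukemia (10^6 cells) in CDF1 female mice, dosed once on day 1, six mice per dose, saline controls (10). Minimal effective dose defined as dose giving % T/C = 125, from median survival times.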

The test system of assay [9] is P388. The experiment in a line: Maximum effect on P388 murine leukemia in mice at a dose of 32.0 mg/kg. Type of assay: functional, Mus musculus. A digest of the protocol: (§2)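 P388 leukemia, 10^6 ascites cells implanted in CDF1 female mice; single dose on day 1, six mice per dose, 10 saline controls, concurrent mitomycin C control group per experiment. Max effect = % T/C (median survival time treated/control × 100) at optimal dose.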

Assay [10] has as its system P388. Description: Maximum effect on P388 murine leukemia in mice at a dose of 12.8 mg/kg. Type of assay: functional, Mus musculus. A digest of the protocol: as §2
Assay [11] has as its system P388. Description: Maximum effect on P388 murine leukemia in mice at a dose of 6.4 mg/kg. Format: functional, Mus musculus.
Assay [12] in a line: Antitumor activity against SW900 human lung carcinoma cell line. Format: functional, cell-based. A digest of the protocol:
as §1

The subject of assay [13] is P388. The experiment in a line: Maximum effect on P388 murine leukemia in mice at a dose of 25.6 mg/kg.
Assay [14] relates to A549. Description: Antitumor activity against A549 human lung carcinoma cell line in experiment 1. Type of assay: functional, cell-based. A digest of the protocol: (§3)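 Cell growth in A549 and HCT-116 cultures was read by tetrazolium staining, with an IC50 reported for each of two separate experiments.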
The test system of assay [15] is HCT-116. Description: Antitumor activity against HCT116 human colon carcinoma cell line experiment 1. Type of assay: functional, cell-based. A digest of the protocol:
as §3

The subject of assay [16] is HCT-116. Description: Antitumor activity against HCT116 human colon carcinoma cell line experiment 2. Format: functional, cell-based. A digest of the protocol:
as §3

The subject of assay [17] is A549. Description: Antitumor activity against A549 human lung carcinoma cell line in experiment 2. Format: functional, cell-based. A digest of the protocol: as §3
The subject of assay [18] is P388. Description: Maximum effect on P388 murine leukemia in mice at a dose of 51.2 mg/kg. Type of assay: functional, Mus musculus.

The record followed here is ChEMBL document CHEMBL1124560, “New 2-substituted indoloquinone mitomycin analogues” (J Med Chem, 1989).

≈ marks a conversion by molar mass, not a printed value.

The term IC50 denotes the concentration that inhibits the measured activity by half. One may read the T/C as the result in the treated group divided by that in the control group, in per cent. Consider `CNC(=O)OCc1c2c(n(C)c1COC(=O)NC)C(O)=C(C)C(=N)C2=O`, for which the half-inhibitory concentration (IC50) in assay [1] worked out at 1.6 µg/mL (≈ 4.39 µM); in [2], 13.3 µg/mL (≈ 36.5 µM); in assay [3], 9.5 µg/mL (≈ 26.1 µM); in assay [5] it was 3.7 µg/mL (≈ 10.2 µM); in assay [6], 3.1 µg/mL (≈ 8.51 µM); in assay [7], 7.9 µg/mL (≈ 21.7 µM). Further, the T/C in assay [4] is 120%.

Consider `CNC(=O)OCc1c2c(n(C)c1COC(=O)NC)C(=O)C(C)=C(N1CC1)C2=O`, for which the IC50 is 0.03 µg/mL (≈ 0.0768 µM) in assay [1]; 0.66 µg/mL (≈ 1.69 µM) in [2]; 1.6 µg/mL (≈ 4.1 µM) in assay [3]; 0.17 µg/mL (≈ 0.435 µM) in [5]; 0.13 µg/mL (≈ 0.333 µM) in assay [6]; 2.7 µg/mL (≈ 6.92 µM) in assay [7]. The minimal effective dose in assay [8] is 14.5 mg/kg. The same molecule came in with a T/C in [9] of 145%.

With `CNC(=O)OCc1c2c(n(C)c1COC(C)=O)C(=O)C(C)=C(N1CC1)C2=O`, the IC50 in [1] is less than 0.02 µg/mL; in [2], 0.39 µg/mL (≈ 1.04 µM); in assay [3], 0.27 µg/mL (≈ 0.719 µM); in assay [5] it was 0.065 µg/mL (≈ 0.173 µM); in assay [6] it was 0.035 µg/mL (≈ 0.0932 µM); in assay [7], 0.73 µg/mL (≈ 1.94 µM). Moreover, in [10], the T/C is 114%.

For the molecule `CNC(=O)OCc1c2c(n(C)c1COC(=O)NC)C(=O)C(C)=C(OC)C2=O`, the IC50 in [2] was less than 0.03 µg/mL; in assay [12], less than 0.03 µg/mL; in [5] it was less than 0.03 µg/mL; in assay [6], less than 0.03 µg/mL; in assay [7], 0.14 µg/mL (≈ 0.369 µM). The molecule further returned a T/C in assay [11] of 100%.

For the molecule `CNC(=O)OCc1c2c(n(C)c1COC(C)=O)C(O)=C(C)C(=N)C2=O`, the IC50 is greater than 3.1 µg/mL in assay [1]; greater than 31 µg/mL in assay [2]; 14 µg/mL (≈ 40.1 µM) in assay [3]; greater than 31 µg/mL in assay [5]; 12.8 µg/mL (≈ 36.6 µM) in assay [6]; greater than 31 µg/mL in [7]. In assay [13], the T/C is listed as 105%.

For the molecule `CNC(=O)OCc1c2c(n(C)c1C(C)OC(C)=O)C(=O)C(C)=C(OC)C2=O` (stereo unspecified), the IC50 is 0.075 µg/mL (≈ 0.198 µM) in assay [14], 0.06 µg/mL (≈ 0.159 µM) in [15], 0.06 µg/mL (≈ 0.159 µM) in assay [16] and 0.065 µg/mL (≈ 0.172 µM) in [17].

As for `CNC(=O)OCc1c2c(n(C)c1COC(C)=O)C(=O)C(C)=C(OC)C2=O`, the IC50 in assay [2] is 0.2 µg/mL (≈ 0.549 µM); in assay [12], 0.04 µg/mL (≈ 0.11 µM); in assay [5] it was 0.065 µg/mL (≈ 0.178 µM); in assay [6] it was 0.09 µg/mL (≈ 0.247 µM); in assay [7], 0.47 µg/mL (≈ 1.29 µM). Also, the T/C in [18] is on record as 105%.

For the molecule `CO[C@@]12[C@H](COC(N)=O)C3=C(C(=O)C(C)=C(N)C3=O)N1C[C@@H]1N[C@@H]12` [MITOMYCIN], the IC50 in assay [1] was 0.47 µg/mL (≈ 1.41 µM); in assay [2], 1.5 µg/mL (≈ 4.49 µM); in assay [3], 3.6 µg/mL (≈ 10.8 µM); in [12], 0.24 µg/mL (≈ 0.718 µM); in [5], 1.1 µg/mL (≈ 3.29 µM); in assay [14], 0.015 µg/mL (≈ 0.0449 µM). In addition, the IC50 in [6] turned out to be 2.8 µg/mL (≈ 8.37 µM); in assay [15] it was 0.015 µg/mL (≈ 0.0449 µM); in [16], 0.01 µg/mL (≈ 0.0299 µM); in [17] it was 0.08 µg/mL (≈ 0.239 µM); in [7], 8.1 µg/mL (≈ 24.2 µM).
